According to ChEMBL document CHEMBL2176955, “Discovery of the macrocycle 11-(2-pyrrolidin-1-yl-ethoxy)-14,19-dioxa-5,7,26-triaza-tetracyclo[19.3.1.1(2,6).1(8,12)]heptacosa-1(25),2(26),3,5,8,10,12(27),16,21,23-decaene (SB1518), a potent Janus kinase 2/fms-like tyrosine kinase-3 (JAK2/FLT3) inhibitor for the treatment of myelofibrosis and …” (J Med Chem, 2011):

Tests used:
[1] = Antitumor activity against mouse BA/F3 cells harboring JAK2 V617F mutant allografted in athymic BALB/c nude mouse assessed as normalization of liver weight at 150 mg/kg, po bid administered on day 4 post inoculation for 13 consecutive days measured on day 13 relative to vehicle-treated control; assay type: functional, BaF3
Procedure, shortened: (§1)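 Female BALB/c nude mice given 2 × 10⁶ Ba/F3-JAK2 V617F cells by tail vein in serum-free medium. Oral dosing twice daily at 75 or 150 mg/kg (free base) from day 4 for 13 days, 8 mice per group, 4 naive baseline mice. Spleens and livers weighed at sacrifice; ANOVA with Dunnett's test.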

[2] = Antitumor activity against mouse BA/F3 cells harboring JAK2 V617F mutant allografted in athymic BALB/c nude mouse assessed as normalization of spleen weight at 150 mg/kg, po bid administered on day 4 post inoculation for 13 consecutive days measured on day 13 relative to vehicle-treated control; assay type: functional, BaF3; procedure, shortened: as §1
[3] = system: Mus musculus; experiment: Toxicity in athymic BALB/c nude mouse allografted with mouse BA/F3 cells harboring JAK2 V617F mutant assessed as body weight loss at 75 mg/kg, po administered twice daily for 13 consecutive days starting from day 4 post challenge relative to control; assay type: organism-based, BaF3; design: dose 75 mg/kg, route oral; conditions: in vivo
[4] = system: Mus musculus; experiment: Toxicity in athymic BALB/c nude mouse xenografted with human MV4-11 cells harboring FLT3 ITD assessed as body weight loss at 50 to 100 mg/kg, po qd administered for 21 consecutive days measured up to 55 days relative to control; assay type: organism-based; design: dose 50-100 mg/kg, route oral; conditions: in vivo, 1320 h
Procedure, shortened: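 Female BALB/c nude mice implanted subcutaneously in right flank with 1 × 10⁷ MV4-11 cells in Matrigel 1:1. At about 130 mm³, oral once-daily dosing at 25, 50 or 100 mg/kg (free base) for 21 days, 8–10 mice per group. Tumours followed to day 55 or 1000 mm³; body weight assessed at termination.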

[5] = system: MV4-11; experiment: Antitumor activity against human MV4-11 cells harboring FLT3 ITD xenografted in athymic BALB/c nude mouse assessed as survival at 100 mg/kg, po qd administered for 21 consecutive days measured up to 55 days ( Rvb = 33 days ); assay type: functional
[6] = system: MV4-11; experiment: Antitumor activity against human MV4-11 cells harboring FLT3 ITD xenografted in athymic BALB/c nude mouse assessed as survival at 50 mg/kg, po qd administered for 21 consecutive days measured up to 55 days ( Rvb = 33 days ); assay type: functional
[7] = system: MV4-11; experiment: Antitumor activity against human MV4-11 cells harboring FLT3 ITD xenografted in athymic BALB/c nude mouse assessed as survival at 25 mg/kg, po qd administered for 21 consecutive days measured up to 55 days ( Rvb = 33 days ); assay type: functional
[8] = Half life in rat liver microsomes at 5 uM by LC/MS/MS analysis; assay type: ADME, Microsome
Procedure, shortened: (§2)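 Compound at 5 μM incubated at 37 °C with dog or rat liver microsomes (~0.87 mg/mL) in 50 mM potassium phosphate pH 7.4 with NADPH regenerating system.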

[9] = Half life in dog liver microsomes at 5 uM by LC/MS/MS analysis; assay type: ADME, Canis lupus familiaris, Microsome; procedure, shortened: as §2
[10] = AUC ( 0 to 8 hrs) in Beagle dog at 3 mg/kg, po administered via gelatin capsule as single dose; assay type: ADME, organism-based, Canis lupus familiaris; design: time < 8 hr, dose 3 mg/kg, route oral; conditions: plasma
[11] = Terminal half life in Beagle dog at 3 mg/kg, po administered via gelatin capsule as single dose; assay type: ADME, organism-based, Canis lupus familiaris; design: dose 3 mg/kg, route oral; conditions: in vivo, read-out: beta t1/2 (converted)
[12] = Tmax in Beagle dog at 3 mg/kg, po administered via gelatin capsule as single dose; assay type: ADME, organism-based, Canis lupus familiaris; design: dose 3 mg/kg, route oral; conditions: in vivo
[13] = AUC (0 to 8 hrs) in Wistar rat at 10 mg/kg, po administered as single dose; assay type: ADME, organism-based; design: time < 8 hr, dose 10 mg/kg, route oral; conditions: plasma
[14] = Cmax in Beagle dog at 3 mg/kg, po administered via gelatin capsule as single dose; assay type: ADME, organism-based, Canis lupus familiaris; design: dose 3 mg/kg, route oral; conditions: in vivo
[15] = Terminal half life in Wistar rat at 10 mg/kg, po administered as single dose; assay type: ADME, organism-based; design: dose 10 mg/kg, route oral; conditions: in vivo, read-out: beta t1/2 (converted)
[16] = Cmax in Wistar rat at 10 mg/kg, po administered as single dose; assay type: ADME, organism-based; design: dose 10 mg/kg, route oral; conditions: in vivo
[17] = Terminal half life in BALB/c mouse at 30 mg/kg, po administered as single dose; assay type: ADME, organism-based; design: dose 30 mg/kg, route oral; conditions: in vivo, read-out: beta t1/2 (converted)
[18] = AUC (0 to 8 hrs) in BALB/c mouse at 30 mg/kg, po administered as single dose; assay type: ADME, organism-based; design: time < 8 hr, dose 30 mg/kg, route oral; conditions: plasma
[19] = Cmax in BALB/c mouse at 30 mg/kg, po administered as single dose; assay type: ADME, organism-based; design: dose 30 mg/kg, route oral; conditions: in vivo
[20] = Oral bioavailability in Wistar rat at 10 mg/kg, administered as single dose; assay type: ADME, organism-based; conditions: in vivo
[21] = Oral bioavailability in Beagle dog at 3 mg/kg, administered as single dose; assay type: ADME, organism-based, Canis lupus familiaris; conditions: in vivo
[22] = Plasma protein binding in mouse at 1000 ng/ml by LC/MS/MS analysis; assay type: ADME, cell-free; conditions: read-out: PPB (converted)
Procedure, shortened: (§3)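 Equilibrium dialysis of mouse, dog or human plasma spiked to 1000 ng/mL against PBS, 4 h at 37 °C. The buffer side was extracted with MTBE in triplicate and analysed by LC/MS/MS.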

[23] = Oral bioavailability in BALB/c mouse at 30 mg/kg, administered as single dose; assay type: ADME, organism-based; conditions: in vivo
[24] = Plasma protein binding in human at 1000 ng/ml by equilibrium dialysis assay; assay type: ADME, cell-free; conditions: read-out: PPB (converted); procedure, shortened: as §3
[25] = Plasma protein binding in dog at 1000 ng/ml by LC/MS/MS analysis; assay type: ADME, cell-free, Canis lupus familiaris; conditions: read-out: PPB (converted); procedure, shortened: as §3
[26] = Apparent permeability from apical to basolateral side in human Caco2 cells at 5 uM after 2 hrs by LC/MS analysis at pH 7.4; assay type: ADME, cell-based; conditions: Caco-2, pH 7.4
Procedure, shortened: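 Compound at 5 μM in HBSS (DMSO <1%) applied apically or basolaterally to 21–28 day Caco-2 monolayers, both sides pH 7.4. Both sides sampled at 2 h, LC/MS quantitation with 4-point calibration. Monolayer integrity checked by TEER (450–650 Ωcm²) and Lucifer Yellow.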

[27] = system: MV4-11; experiment: Antiproliferative activity against human MV4-11 cells harboring FLT3 […] mutant assessed as cell viability after 48 hrs by Cell titer Glo assay; assay type: functional; conditions: MV4-11, 48 h
[28] = Antiproliferative activity against mouse BA/F3 cells harboring JAK2 V617F mutation assessed as cell viability after 48 hrs by Cell titer Glo assay; assay type: functional; conditions: BaF3, 48 h
[29] = target: CYP2D6 (Homo sapiens, UniProt P10635); experiment: Inhibition of CYP2D6 in human liver microsomes assessed as decrease in formation of dextrorphan from dextromethorphan substrate at 5 uM after 30 mins by LC-MS/MS; assay type: ADME, Microsome; conditions: probe dextromethorphan
Sequence of CYP2D6 (P10635 whole entry, canonical isoform): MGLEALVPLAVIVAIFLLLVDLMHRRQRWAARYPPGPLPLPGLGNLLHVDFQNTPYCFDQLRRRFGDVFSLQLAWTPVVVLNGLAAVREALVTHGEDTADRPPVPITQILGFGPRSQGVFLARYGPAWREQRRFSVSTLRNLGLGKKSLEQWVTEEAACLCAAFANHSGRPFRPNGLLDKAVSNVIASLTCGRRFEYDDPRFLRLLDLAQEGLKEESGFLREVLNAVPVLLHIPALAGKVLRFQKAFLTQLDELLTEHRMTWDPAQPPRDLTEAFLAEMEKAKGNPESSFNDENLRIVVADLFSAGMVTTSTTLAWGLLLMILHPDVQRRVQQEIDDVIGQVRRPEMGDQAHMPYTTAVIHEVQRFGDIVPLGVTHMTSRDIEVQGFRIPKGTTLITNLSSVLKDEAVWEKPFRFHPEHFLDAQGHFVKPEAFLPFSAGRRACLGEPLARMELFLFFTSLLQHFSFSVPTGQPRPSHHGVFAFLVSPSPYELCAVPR
Procedure, shortened: (§4)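 Human liver microsomes with 1 mM NADPH at 37 °C. Test compound at 0.05–25 μM (final DMSO 0.35%). Conditions per isoform: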

[30] = target: CYP3A4 (Homo sapiens, UniProt P08684); experiment: Inhibition of CYP3A4 in human liver microsomes assessed as decrease in formation of 1-hydroxymidazolam from midazolam substrate at 5 uM after 5 mins by LC-MS/MS; assay type: ADME, Microsome; conditions: probe midazolam; procedure, shortened: as §4
Sequence of CYP3A4 (P08684 whole entry): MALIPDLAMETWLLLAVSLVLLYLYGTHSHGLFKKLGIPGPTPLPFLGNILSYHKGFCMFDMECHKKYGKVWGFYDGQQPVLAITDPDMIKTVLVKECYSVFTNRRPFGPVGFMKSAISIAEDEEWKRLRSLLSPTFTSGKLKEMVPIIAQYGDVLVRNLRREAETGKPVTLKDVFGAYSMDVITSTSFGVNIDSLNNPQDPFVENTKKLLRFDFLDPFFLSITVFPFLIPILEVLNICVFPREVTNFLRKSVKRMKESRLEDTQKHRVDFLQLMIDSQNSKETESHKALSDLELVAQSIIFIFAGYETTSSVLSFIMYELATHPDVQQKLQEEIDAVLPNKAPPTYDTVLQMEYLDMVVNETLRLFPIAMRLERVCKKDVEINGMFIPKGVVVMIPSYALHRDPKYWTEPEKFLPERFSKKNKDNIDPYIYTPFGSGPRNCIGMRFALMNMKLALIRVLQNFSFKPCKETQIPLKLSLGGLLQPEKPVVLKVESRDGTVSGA

[31] = target: Cytochrome P450 2C19 (Homo sapiens, UniProt P33261); experiment: Inhibition of CYP2C19 in human liver microsomes assessed as decrease in formation of 4-hydroxymephenytoin from mephenytoin substrate after 60 mins by LC-MS/MS; assay type: ADME, Microsome; procedure, shortened: as §4
Sequence of Cytochrome P450 2C19 (P33261 whole entry): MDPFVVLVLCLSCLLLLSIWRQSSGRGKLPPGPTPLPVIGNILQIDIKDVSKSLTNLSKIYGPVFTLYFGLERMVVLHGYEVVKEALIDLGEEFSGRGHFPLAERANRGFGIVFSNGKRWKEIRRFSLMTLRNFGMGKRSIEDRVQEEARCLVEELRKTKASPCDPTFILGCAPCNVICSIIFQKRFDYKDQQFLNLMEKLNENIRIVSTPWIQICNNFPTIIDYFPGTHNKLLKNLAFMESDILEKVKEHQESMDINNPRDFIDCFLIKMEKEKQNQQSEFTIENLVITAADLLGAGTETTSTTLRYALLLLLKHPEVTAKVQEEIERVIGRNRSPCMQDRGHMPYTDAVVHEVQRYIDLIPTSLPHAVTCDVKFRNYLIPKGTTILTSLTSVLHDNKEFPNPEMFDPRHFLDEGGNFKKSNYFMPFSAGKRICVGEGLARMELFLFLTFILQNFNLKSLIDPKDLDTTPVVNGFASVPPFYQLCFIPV

[32] = target: Cytochrome P450 2C9 (Homo sapiens, UniProt P11712); experiment: Inhibition of CYP2C9 in human liver microsomes assessed as decrease in formation of 4-hydroxytolbutamide from tolbutamide substrate after 60 mins by LC-MS/MS; assay type: ADME, Microsome; procedure, shortened: as §4
Sequence of Cytochrome P450 2C9 (P11712 whole entry): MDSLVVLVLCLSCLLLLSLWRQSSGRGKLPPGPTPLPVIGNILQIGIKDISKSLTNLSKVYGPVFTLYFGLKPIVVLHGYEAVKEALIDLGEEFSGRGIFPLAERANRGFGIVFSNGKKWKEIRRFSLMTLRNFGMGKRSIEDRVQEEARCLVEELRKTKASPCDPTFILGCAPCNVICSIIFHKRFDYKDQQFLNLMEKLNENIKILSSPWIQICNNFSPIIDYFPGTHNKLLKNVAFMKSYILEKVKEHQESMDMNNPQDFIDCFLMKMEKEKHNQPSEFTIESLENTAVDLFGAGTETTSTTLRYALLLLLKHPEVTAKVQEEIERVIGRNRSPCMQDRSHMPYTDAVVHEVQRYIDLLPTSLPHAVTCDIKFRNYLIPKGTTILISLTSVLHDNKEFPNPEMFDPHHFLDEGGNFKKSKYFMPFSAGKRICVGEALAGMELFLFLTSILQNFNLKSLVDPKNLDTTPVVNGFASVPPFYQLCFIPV

[33] = target: T1, Cytochrome P450 1A2 (Homo sapiens, UniProt P05177); experiment: Inhibition of CYP1A2 in human liver microsomes assessed as decrease in formation of resorufin from ethoxyresorufin substrate after 5 mins by LC-MS/MS; assay type: ADME, Microsome; procedure, shortened: as §4
T1 sequence (P05177 whole entry): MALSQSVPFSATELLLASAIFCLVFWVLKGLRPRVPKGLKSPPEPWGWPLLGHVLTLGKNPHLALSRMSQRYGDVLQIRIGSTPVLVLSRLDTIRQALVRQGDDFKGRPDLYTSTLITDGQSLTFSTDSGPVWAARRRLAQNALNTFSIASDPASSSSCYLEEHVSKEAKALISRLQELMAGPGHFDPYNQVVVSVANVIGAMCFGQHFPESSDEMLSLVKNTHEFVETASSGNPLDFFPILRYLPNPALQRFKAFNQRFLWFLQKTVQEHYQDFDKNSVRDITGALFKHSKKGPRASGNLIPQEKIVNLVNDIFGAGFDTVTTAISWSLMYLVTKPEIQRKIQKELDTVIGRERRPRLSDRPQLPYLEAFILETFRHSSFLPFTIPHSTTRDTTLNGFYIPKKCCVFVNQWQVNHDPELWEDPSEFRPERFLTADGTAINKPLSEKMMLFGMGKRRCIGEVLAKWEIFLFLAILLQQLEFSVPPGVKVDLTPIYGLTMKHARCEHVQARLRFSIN

[34] = target: Non-receptor tyrosine-protein kinase TYK2 (Homo sapiens, UniProt P29597); experiment: Inhibition of recombinant TYK2
Sequence of Non-receptor tyrosine-protein kinase TYK2 (P29597 whole entry): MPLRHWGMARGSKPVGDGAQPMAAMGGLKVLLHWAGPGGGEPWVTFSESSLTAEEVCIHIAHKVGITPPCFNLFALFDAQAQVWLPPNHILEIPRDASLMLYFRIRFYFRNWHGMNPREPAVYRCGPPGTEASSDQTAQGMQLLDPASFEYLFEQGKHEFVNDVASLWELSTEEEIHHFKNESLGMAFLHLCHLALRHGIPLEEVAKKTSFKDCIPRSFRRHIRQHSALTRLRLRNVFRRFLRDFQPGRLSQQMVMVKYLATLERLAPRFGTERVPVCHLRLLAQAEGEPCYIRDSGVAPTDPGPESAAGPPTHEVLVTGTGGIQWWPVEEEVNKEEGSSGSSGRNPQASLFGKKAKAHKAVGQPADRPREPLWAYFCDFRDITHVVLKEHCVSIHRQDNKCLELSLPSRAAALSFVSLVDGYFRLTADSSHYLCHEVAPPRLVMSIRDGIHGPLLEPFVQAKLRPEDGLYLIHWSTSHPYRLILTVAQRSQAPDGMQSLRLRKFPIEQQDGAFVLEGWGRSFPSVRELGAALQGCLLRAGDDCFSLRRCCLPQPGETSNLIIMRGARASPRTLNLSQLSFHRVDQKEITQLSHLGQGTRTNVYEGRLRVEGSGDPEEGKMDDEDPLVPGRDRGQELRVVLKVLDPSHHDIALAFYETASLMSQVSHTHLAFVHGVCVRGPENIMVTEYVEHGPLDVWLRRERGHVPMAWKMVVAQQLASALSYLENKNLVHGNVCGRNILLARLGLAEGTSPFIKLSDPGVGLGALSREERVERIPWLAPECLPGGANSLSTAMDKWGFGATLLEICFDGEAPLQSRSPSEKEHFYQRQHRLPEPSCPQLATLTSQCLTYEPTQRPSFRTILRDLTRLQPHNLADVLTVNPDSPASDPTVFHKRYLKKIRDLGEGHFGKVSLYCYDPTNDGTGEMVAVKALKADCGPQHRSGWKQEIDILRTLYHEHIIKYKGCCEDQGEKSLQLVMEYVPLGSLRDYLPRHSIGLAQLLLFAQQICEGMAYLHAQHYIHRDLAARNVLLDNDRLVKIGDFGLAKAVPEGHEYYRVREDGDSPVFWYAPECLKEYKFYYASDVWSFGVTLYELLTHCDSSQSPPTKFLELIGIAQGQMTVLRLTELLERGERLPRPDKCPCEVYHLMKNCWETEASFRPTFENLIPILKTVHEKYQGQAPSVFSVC

[35] = target: Tyrosine-protein kinase JAK1 (Homo sapiens, UniProt P23458); experiment: Inhibition of recombinant JAK1 using Poly (Glu,Ala,Tyr) as substrate after 2 hrs by luminescence assay
Sequence of Tyrosine-protein kinase JAK1 (P23458 whole entry): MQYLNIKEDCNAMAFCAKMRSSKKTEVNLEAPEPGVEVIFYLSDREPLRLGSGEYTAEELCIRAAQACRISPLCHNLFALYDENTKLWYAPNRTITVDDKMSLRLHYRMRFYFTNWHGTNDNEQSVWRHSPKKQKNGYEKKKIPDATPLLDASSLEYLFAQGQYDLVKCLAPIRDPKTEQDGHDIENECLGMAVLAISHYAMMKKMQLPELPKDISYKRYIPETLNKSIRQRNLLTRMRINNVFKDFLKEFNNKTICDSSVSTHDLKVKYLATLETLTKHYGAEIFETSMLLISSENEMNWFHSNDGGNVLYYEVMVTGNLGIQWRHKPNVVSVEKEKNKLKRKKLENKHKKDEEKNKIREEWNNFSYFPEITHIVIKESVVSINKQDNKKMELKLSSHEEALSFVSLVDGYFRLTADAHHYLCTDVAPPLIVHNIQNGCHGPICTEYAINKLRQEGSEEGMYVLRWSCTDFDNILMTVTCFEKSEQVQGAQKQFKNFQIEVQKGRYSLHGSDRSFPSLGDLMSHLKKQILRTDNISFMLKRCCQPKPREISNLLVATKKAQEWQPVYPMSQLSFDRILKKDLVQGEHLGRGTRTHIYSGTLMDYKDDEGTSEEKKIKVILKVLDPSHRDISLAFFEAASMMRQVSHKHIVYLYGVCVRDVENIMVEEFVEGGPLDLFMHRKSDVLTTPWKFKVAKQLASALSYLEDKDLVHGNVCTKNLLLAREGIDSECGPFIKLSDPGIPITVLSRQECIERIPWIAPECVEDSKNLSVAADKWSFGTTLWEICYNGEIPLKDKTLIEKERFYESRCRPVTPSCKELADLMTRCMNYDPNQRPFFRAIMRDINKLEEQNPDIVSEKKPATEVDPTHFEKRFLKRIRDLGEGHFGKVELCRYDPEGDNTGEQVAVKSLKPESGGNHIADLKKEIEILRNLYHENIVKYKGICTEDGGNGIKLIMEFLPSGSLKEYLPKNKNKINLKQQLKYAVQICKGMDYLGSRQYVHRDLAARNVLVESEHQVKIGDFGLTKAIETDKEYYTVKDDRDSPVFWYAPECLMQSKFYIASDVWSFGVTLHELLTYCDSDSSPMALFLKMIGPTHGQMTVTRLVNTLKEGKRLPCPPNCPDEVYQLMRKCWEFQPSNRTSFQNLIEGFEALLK
Procedure, shortened: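 Luciferase-coupled ATP-depletion luminescence assay in 50 mM Hepes pH 7.5 with MgCl₂, MnCl₂, BGP, DTT and orthovanadate, 2 h at room temperature. Conditions per target: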

[36] = target: Cyclin-dependent kinase 2/cyclin A (Homo sapiens, UniProt P24941); experiment: Inhibition of recombinant CDK2/Cyclin A using RbinG as substrate after 2 hrs by luminescence assay; assay type: protein-complex assay
[37] = in vitro; conditions: PAMPA
[38] = physchem; conditions: phosphate buffer saline, pH 7
[39] = system: Mus musculus; experiment: Toxicity in athymic BALB/c nude mouse allografted with mouse BA/F3 cells harboring JAK2 V617F mutant assessed as body weight loss at 75 and 150 mg/kg, po administered twice daily for 13 consecutive days starting from day 4 post challenge relative to control; conditions: in vivo

## C1=CCOCc2cc(ccc2OCCN2CCCC2)Nc2nccc(n2)-c2cccc(c2)COC1.Cl (mixture of isomers)
[1]
  Activity: 99%
[2]
  Activity: 42%

## C1=N/C2=N/c3ccc(OCCN4CCCC4)c(c3)COC/C=C/COCc3cccc(c3)C(=C1)N2 (mixture of isomers) [PACRITINIB]
[3]
  Activity: Non-toxic
[4]
  Activity: Non-toxic
[5]
  Survival: 55 days
[6]
  Survival: 55 days
[7]
  Survival: 35 days
[8]
  half-life at 5 µM: 0.3 h
[9]
  half-life at 5 µM: 0.683 h
[10]
  AUC(0-t) at 8 h: 53 ng·h/mL
[11]
  half-life: 3.4 h
[12]
  Tmax: 2 h
[13]
  AUC(0-t) at 8 h: 599 ng·h/mL
[14]
  Cmax: 11.5 ng/mL
[15]
  half-life: 5.7 h
[16]
  Cmax: 114 ng/mL
[17]
  half-life: 0.84 h
[18]
  AUC(0-t) at 8 h: 399 ng·h/mL
[19]
  Cmax: 292 ng/mL
[20]
  bioavailability: 10%
[21]
  bioavailability: 24%
[22]
  fraction unbound at 1000 ng/ml: 0.0059
[23]
  bioavailability: 39%
[24]
  fraction unbound at 1000 ng/ml: 0.0012
[25]
  fraction unbound at 1000 ng/ml: 0.0037
[26]
  Papp A→B at 2 h, 5 µM: 16 ×10⁻⁶ cm/s
[27]
  GI50: 47 nM
[28]
  GI50: 160 nM
[29]
  inhibition at 0.5 h, 5 µM: 20%
[30]
  inhibition at 5 min, 5 µM: 20%
[31]
  IC50: > 5000 nM
[32]
  IC50: > 5000 nM
[33]
  IC50: > 5000 nM
[34]
  IC50: 50 nM
[35]
  IC50: 1280 nM
[36]
  IC50: 3900 nM
[37]
  Papp at 5 h, 1 µM: 9.3 ×10⁻⁶ cm/s
[38]
  solubility: > 150 µg/mL
[39]
  Activity: Non-toxic
